Results on six molecules are retold here after ChEMBL document CHEMBL1143064, “Novel 9a-carbamoyl- and 9a-thiocarbamoyl-3-decladinosyl-6-hydroxy and 6-methoxy derivatives of 15-membered macrolides” (Bioorg Med Chem, 2007).

The subject of one series is Saccharomyces cerevisiae. The series is described as follows: Toxicity against Saccharomyces cerevisiae. The following applies: in vivo. Format: organism-based. An outline of the steps:
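Yeast used as a surrogate for eukaryotic cell toxicity. Microdilution in Mueller–Hinton medium with compound from a DMF stock (5 mg/ml), final range 64 to 0.125 µg/ml. Incubated 24 h at 37 °C, with optical density read at 600 nm. MIC defined as the concentration inhibiting growth by 90%.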

Series [1] relates to Staphylococcus aureus. Nature of the series: Antibacterial activity against Staphylococcus aureus-cMLS after 24 hrs by microdilution method. Format: functional. An outline of the steps: (§1)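 Broth microdilution in Mueller–Hinton medium run on an automated liquid handler. Compounds dissolved in DMF (5 mg/ml stock) and tested in medium from 64 to 0.125 µg/ml. Plates incubated 24 h at 37 °C, then growth read as absorbance at 600 nm. MIC taken as the concentration giving 90% growth inhibition.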
On the technique in general: In broth dilution the organism is exposed to a series of concentrations in liquid medium.

For series [2], the system named is Streptococcus pyogenes. Nature of the series: Antibacterial activity against Streptococcus pyogenes-M after 24 hrs by microdilution method. Format: functional. A digest of the protocol:
as §1

The test system of series [3] is Streptococcus pyogenes. Nature of the series: Antibacterial activity against Streptococcus pyogenes after 24 hrs by microdilution method. Format: functional. An outline of the steps:
as §1

The test system of series [4] is Streptococcus pneumoniae. Nature of the series: Antibacterial activity against Streptococcus pneumoniae after 24 hrs by microdilution method. Format: functional. An outline of the steps: as §1
Series [5] relates to Staphylococcus aureus. The series is described as follows: Antibacterial activity against Staphylococcus aureus-M after 24 hrs by microdilution method. Format: functional. An outline of the steps:
as §1

Series [6] deals with Streptococcus pneumoniae. Nature of the series: Antibacterial activity against Streptococcus pneumoniae-M after 24 hrs by microdilution method. The series is classed as functional. An outline of the steps: as §1
The next series deals with Haemophilus influenzae. The series is described as follows: Antibacterial activity against Haemophilus influenzae after 24 hrs by microdilution method. Format: functional. A digest of the protocol:
as §1

In brackets after ≈: the same amount, converted by molar mass.

Turning to `CC[C@H]1OC(=O)[C@H](C)[C@@H](O)[C@H](C)[C@@H](O[C@@H]2O[C@H](C)C[C@H](N(C)C)[C@H]2O)[C@](C)(O)C[C@@H](C)CN(C(=O)NC(C)(C)C)[C@H](C)[C@@H](O)[C@]1(C)O`, in the series with Saccharomyces cerevisiae, the Activity entry is “Non-toxic”. Besides, the MIC in the series with Staphylococcus aureus [1], in the series on Streptococcus pyogenes [2], with Streptococcus pyogenes [3], against Streptococcus pneumoniae [4], against Staphylococcus aureus [5] and against Streptococcus pneumoniae [6] was greater than 64 µg/mL in each case. In the series with Haemophilus influenzae, this molecule returned an MIC greater than 64 µg/mL.
As for `CC[C@H]1OC(=O)[C@H](C)[C@@H](O)[C@H](C)[C@@H](O[C@@H]2O[C@H](C)C[C@H](N(C)C)[C@H]2O)[C@](C)(O)C[C@@H](C)CN(C(=O)NC(C)C)[C@H](C)[C@@H](O)[C@]1(C)O`, the Activity entry with Saccharomyces cerevisiae is “Non-toxic”. For the same molecule, the MIC with Staphylococcus aureus [1], against Streptococcus pyogenes [2], against Streptococcus pyogenes [3], against Streptococcus pneumoniae [4], in the series on Staphylococcus aureus [5] and in the series on Streptococcus pneumoniae [6] was greater than 64 µg/mL each time. The same molecule showed an MIC against Haemophilus influenzae greater than 64 µg/mL.
Turning to `CC[C@H]1OC(=O)[C@H](C)[C@@H](OC(=O)Cc2ccc([N+](=O)[O-])cc2)[C@H](C)[C@@H](O[C@@H]2O[C@H](C)C[C@H](N(C)C)[C@H]2O)[C@](C)(O)C[C@@H](C)CN(C(=O)Nc2ccc(Cl)cc2Cl)[C@H](C)[C@@H](O)[C@]1(C)O`, the Activity result in the series on Saccharomyces cerevisiae was “Non-toxic”. In addition, the MIC in the series with Staphylococcus aureus [1] was determined as 32 µg/mL (≈ 34.5 µM); against Streptococcus pyogenes [2] it was 32 µg/mL (≈ 34.5 µM); with Streptococcus pyogenes [3], 4 µg/mL (≈ 4.31 µM); against Streptococcus pneumoniae [4] it was 2 µg/mL (≈ 2.16 µM); against Staphylococcus aureus [5], 32 µg/mL (≈ 34.5 µM); against Streptococcus pneumoniae [6] it was 4 µg/mL (≈ 4.31 µM). In addition, the MIC in the series on Haemophilus influenzae turned out to be 32 µg/mL (≈ 34.5 µM).
Take `CC[C@H]1OC(=O)[C@H](C)[C@@H](O)[C@H](C)[C@@H](O[C@@H]2O[C@H](C)C[C@H](N(C)C)[C@H]2O)[C@](C)(O)C[C@@H](C)CN(C(=O)Nc2ccc(Cl)cc2Cl)[C@H](C)[C@@H](O)[C@]1(C)O`: the Activity result in the series on Saccharomyces cerevisiae is on record as “Non-toxic”. Moreover, the MIC against Staphylococcus aureus [1], against Streptococcus pyogenes [2], against Streptococcus pyogenes [3], in the series with Streptococcus pneumoniae [4], against Staphylococcus aureus [5] and with Streptococcus pneumoniae [6] was greater than 64 µg/mL in each case. Besides, the MIC with Haemophilus influenzae is greater than 64 µg/mL.
Regarding `CC[C@H]1OC(=O)[C@H](C)[C@@H](O)[C@H](C)[C@@H](O[C@@H]2O[C@H](C)C[C@H](N(C)C)[C@H]2O)[C@](C)(OC)C[C@@H](C)CN(C(=O)Nc2ccc(Cl)cc2Cl)[C@H](C)[C@@H](O)[C@]1(C)O`, in the series on Saccharomyces cerevisiae, the Activity entry is recorded as “Non-toxic”. Moreover, the MIC with Staphylococcus aureus [1], against Streptococcus pyogenes [2], with Streptococcus pyogenes [3], in the series on Streptococcus pneumoniae [4], against Staphylococcus aureus [5] and in the series with Streptococcus pneumoniae [6] was greater than 64 µg/mL throughout. The MIC in the series with Haemophilus influenzae was greater than 64 µg/mL.
Consider `CC[C@H]1OC(=O)[C@H](C)[C@@H](O)[C@H](C)[C@@H](O[C@@H]2O[C@H](C)C[C@H](N(C)C)[C@H]2O)[C@](C)(O)C[C@@H](C)CN(C(=S)NCc2ccccc2)[C@H](C)[C@@H](O)[C@]1(C)O`, for which the Activity entry in the series on Saccharomyces cerevisiae is “Non-toxic”. Also, the MIC with Staphylococcus aureus [1], against Streptococcus pyogenes [2], against Streptococcus pyogenes [3], in the series with Streptococcus pneumoniae [4], with Staphylococcus aureus [5] and against Streptococcus pneumoniae [6] was greater than 64 µg/mL throughout. The MIC against Haemophilus influenzae is greater than 64 µg/mL.
